Laboratory results as given in ChEMBL document CHEMBL1126796, “2-(Alkylamino)nicotinic acid and analogs. Potent angiotensin II antagonists” (J Med Chem, 1993).
Activity calls are given as the source filed them. The calls are words filed in the database; no cut-off is given here.

Tests used:
Rattus norvegicus [1] = experiment: % decrease in blood pressure after 4 hours at a dose of 3 mg/kg administered iv in male rats by using Renal artery hypertensive model; IA means inactive; format: functional, organism-based; parameters: dose 3 mg/kg
Method in brief: (§1)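 Male Sprague-Dawley rats (300-350 g) were made hypertensive by renal artery ligation and used on day 6 or 7 after ligation. Arterial pressure was measured from an indwelling femoral artery catheter, with blood pressure and heart rate recorded on line. Read-out is % decrease in blood pressure at 4 h, ±SEM, with number of rats.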

[2] = molecular target: T1, Type-1 angiotensin II receptor A (Rattus norvegicus, UniProt P25095); experiment: Binding affinity against angiotensin II receptor from rat liver
T1 sequence (P25095 whole entry): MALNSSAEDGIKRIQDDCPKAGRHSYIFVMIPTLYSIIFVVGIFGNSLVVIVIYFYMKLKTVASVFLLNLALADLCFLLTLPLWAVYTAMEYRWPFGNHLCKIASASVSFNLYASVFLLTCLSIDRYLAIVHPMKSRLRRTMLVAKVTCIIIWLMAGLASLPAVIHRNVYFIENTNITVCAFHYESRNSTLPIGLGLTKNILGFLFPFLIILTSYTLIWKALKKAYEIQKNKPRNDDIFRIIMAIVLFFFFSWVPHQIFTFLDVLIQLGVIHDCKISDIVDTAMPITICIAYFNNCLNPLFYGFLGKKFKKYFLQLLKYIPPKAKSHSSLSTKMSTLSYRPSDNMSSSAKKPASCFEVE
Method in brief: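 Rat liver membranes were incubated with [125I]-saralasin to measure angiotensin II type 1 receptor binding. Nonspecific binding was defined with 1 µM angiotensin.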

Rattus norvegicus [3] = experiment: % decrease in blood pressure after 4 hours in male rats at a dose of 3 mg/kg administered iv by using Renal artery hypertensive model; IA means inactive; format: functional, organism-based; parameters: dose 3 mg/kg; method in brief: as §1
Rattus norvegicus [4] = experiment: % decrease in blood pressure after 4 hours at a dose of 30 mg/kg in male rats by using Renal artery hypertensive model; format: functional; method in brief: as §1
Rattus norvegicus [5] = experiment: % decrease in blood pressure after 4 hours at a dose of 0.3 mg/kg in male rats by using Renal artery hypertensive model; IA means inactive; format: functional, organism-based; parameters: dose 0.3 mg/kg; method in brief: as §1
Rattus norvegicus [6] = experiment: % decrease in blood pressure after 24 hours at a dose of 1 mg/kg in male rats by using Furosemide-treated spontaneous hypertensive model; format: functional
Method in brief: (§2)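 Male SHR, 20-24 weeks old, pretreated with furosemide 10 mg/kg sc at 22 and 4 h before the experiment; compound dosed orally. Arterial pressure was recorded from an indwelling femoral artery catheter with on-line blood pressure and heart rate analysis. Read-out is % fall in blood pressure at 4 h and at 24 h, ±SEM, with number of rats.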

Rattus norvegicus [7] = experiment: % decrease in blood pressure after 4 hours at a dose of 1 mg/kg in male rats by using Furosemide-treated spontaneous hypertensive model; format: functional; method in brief: as §2
Rattus norvegicus [8] = experiment: % decrease in blood pressure after 4 hours in male rats at a dose of 10 mg/kg by using Renal artery hypertensive model; format: functional; method in brief: as §1
Rattus norvegicus [9] = experiment: % decrease in blood pressure after 4 hours at a dose of 0.3 mg/kg in male rats by using Renal artery hypertensive model; format: functional; method in brief: as §1

Structure (SMILES)	Ki [2] [nM]	Decrease in blood pressure (Rattus norvegicus [6]) [%]	Decrease in blood pressure (Rattus norvegicus [7]) [%]	other results
CCc1ncc(C(=O)O)c(NCc2ccc(-c3ccccc3-c3nn[nH]n3)cc2)n1.Cl	68.1	–	–	Decrease in blood pressure (Rattus norvegicus [1]): inactive; Decrease in blood pressure (Rattus norvegicus [3]): inactive
CCCCN(Cc1ccc(-c2ccccc2-c2nn[nH]n2)cc1)c1nc(C)ncc1C(=O)O.Cl	15.3	–	–	Decrease in blood pressure (Rattus norvegicus [4]): 11%
CCCN(Cc1ccc(-c2ccccc2-c2nn[nH]n2)cc1)c1ncccc1CO	–	–	–	Decrease in blood pressure (Rattus norvegicus [5]): inactive
C=CCN(Cc1ccc(-c2ccccc2-c2nn[nH]n2)cc1)c1ncccc1C(=O)O	–	31	13	–
CCCN(Cc1ccc(-c2ccccc2-c2nn[nH]n2)cc1)c1nc(C)ncc1C(=O)O	2.78	–	–	Decrease in blood pressure (Rattus norvegicus [8]): 15%; Decrease in blood pressure (Rattus norvegicus [4]): 18%
CCCN(Cc1ccc(-c2ccccc2-c2nn[nH]n2)cc1)c1nc(F)ccc1C(=O)O	–	36	15	–
CCCN(Cc1ccc(-c2ccccc2-c2nn[nH]n2)cc1)c1nc(C)cnc1C(=O)O	–	18	2	–
CCCN(Cc1ccc(-c2ccccc2-c2nn[nH]n2)cc1)c1nnccc1C(=O)O	–	18	3	–
CCCN(Cc1ccc(-c2ccccc2-c2nn[nH]n2)cc1)c1ncc(F)cc1C(=O)O	–	22	6	–
CCCN(Cc1ccc(-c2ccccc2-c2nn[nH]n2)cc1)c1ncccc1NS(=O)(=O)C(F)(F)F	–	–	–	Decrease in blood pressure (Rattus norvegicus [9]): 6%
